Measured values as given in article PMC7184160 (EBioMedicine, 2020).
Read-outs that look alike come from different tables or passages of the source.

Key:
metastatic RCC [1] = details: range over the agents, cited from earlier work
[2] = phase 1 safety and tolerability of vorolanib plus everolimus; assay type: in vivo, human; details: in the combination, 22 patients
Outline: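 Open-label, single-centre 3+3 escalation in Chinese patients with advanced ccRCC after failed standard therapy. Oral test compound at 100, 150 or 200 mg daily, given 4 h after partner drug at a fixed 5 mg daily, in 28-day cycles. AEs graded by CTCAE v4.03. Allowed changes: stepwise reduction 200→150→100 mg/day, partner drug 5 mg every other day, and interruption up to 4 weeks.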

metastatic RCC [3] = details: phase II, advanced RCC after one previous antiangiogenic therapy; cited from earlier work
[4] = cited from earlier work
[5] = cited from earlier work; remark: listed apart in the source
[6] = plasma pharmacokinetics of vorolanib, X-297 and everolimus; assay type: in vivo; details: human, oral, t1/2z (half-life), range over cohorts, first single dose, vorolanib 100–200 mg in combination with everolimus 5 mg
[7] = system: VEGFR2 (KDR), PDGFR, Flt3 and c-Kit; details: range over VEGFR2 (KDR), ref unpublished data; cited from earlier work
[8] = cited from earlier work; remark: listed apart in the source
[9] = cited from earlier work; remark: listed apart in the source
[10] = established second-line monotherapies, Discussion
[11] = second-line options for metastatic RCC
[12] = monotherapy 50–800 mg once daily

Molecule: CNC(=O)c1ccccc1Sc1ccc2c(/C=C/c3ccccn3)n[nH]c2c1 [axitinib]
- median PFS (metastatic RCC [1]; [10]): 4.4–8.3 months
- median PFS (metastatic RCC [1]; [11]): 3.8–7.4 months

Molecule: COc1cc2nccc(Oc3ccc(NC(=O)C4(C(=O)Nc5ccc(F)cc5)CC4)cc3)c2cc1OC [cabozantinib]
- median PFS (metastatic RCC [1]; [10]): 4.4–8.3 months
- median PFS (metastatic RCC [1]; [11]): 3.8–7.4 months

Molecule: CO[C@H]1C[C@@H]2CC[C@@H](C)[C@@](O)(O2)C(=O)C(=O)N2CCCC[C@H]2C(=O)O[C@H]([C@H](C)C[C@@H]2CC[C@@H](OCCO)[C@H](OC)C2)CC(=O)[C@H](C)/C=C(\C)[C@@H](O)[C@@H](OC)C(=O)[C@H](C)C[C@H](C)/C=C/C=C/C=C/1C [everolimus]
- patients with dose interruption [2]: eight
- median PFS (metastatic RCC [3]): 5.5 months
- patients with grade 3 and 4 events [4]: 50%
- median PFS (metastatic RCC [1]; [10]): 4.4–8.3 months
- median PFS (metastatic RCC [1]; [11]): 3.8–7.4 months

Molecule: COc1cc2nccc(Oc3ccc(NC(=O)NC4CC4)c(Cl)c3)c2cc1C(N)=O [lenvatinib]
- median PFS (metastatic RCC [3]): 7.4 months

Molecule: CCN(CC)CCNC(=O)c1c(C)[nH]c(/C=C2\C(=O)Nc3ccc(F)cc32)c1C [sunitinib]
- grade 3/4 AE diarrhea [5]: 5%
- grade 3/4 AE fatigue [5]: 7%
- grade 3/4 AE hand-foot syndrome [5]: 5%
- grade 3/4 AE hypertension [5]: 8%
- grade 3/4 AE increased lipase [5]: 13%
- grade 3/4 AE lymphopenia [5]: 12%
- grade 3/4 AE neutropenia [5]: 11%
- grade 3/4 AE vomiting [5]: 4%

Molecule: Cc1[nH]c(/C=C2\C(=O)Nc3ccc(F)cc32)c(C)c1C(=O)N[C@H]1CCN(C(=O)N(C)C)C1 [vorolanib, Vorolanib]
- patients with dose interruption [2]: fourteen
- patients with dose reduction [2]: four
- half-life [6]: 4.74 to 12.9 h
- IC50 [7]: 0.13 to 1.12 nM
- grade 4 AEs or deaths related to vorolanib [8, 12]: no grade 4 AEs or deaths related to vorolanib was reported
- treatment-related grade 3 adverse event proteinuria [8, 12]: 4%
- apparent saturation of absorption (dose) ([8]; monotherapy tablet once daily): 400 to 800 mg
- MTD ([8]; monotherapy tablet, dose range 50–800 mg once daily, solid tumors): not achieved
- maximum tolerated dose (MTD) ([8]; monotherapy, dose range 20 to 400 mg daily): without achieving the most tolerated dose (MTD)
- recommended dose of monotherapy ([8]; once daily, patients with advanced cancer): 400 mg
- patients with grade 3 or higher events ([9]; across 100 to 250 mg dose cohort): 7 out of 19
- recommended dose for monotherapy [9]: 200 mg
- MTD ([9]; monotherapy 50–250 mg once daily, Chinese patients): not achieved
- dose-limited toxicity (DLT) ([9]; monotherapy, China): No dose-limited toxicity (DLT) was observed

Molecule: nivolumab
- median PFS (metastatic RCC [1]; [10]): 4.4–8.3 months
- median PFS (metastatic RCC [1]; [11]): 3.8–7.4 months
